This is one part of a sample in which hits are shown more often than they occur.
T cruzi inh: inhibitors of intracellular T. cruzi growth, primary screen, luminescence, NIH3T3 host cells; inhibition, % (test concentration not listed); AID 1885, 2009; hit rate 1.4% among 300,000; T. cruzi beta-gal in NIH3T3, 90 h;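 active = mean inhibition across valid replicates above about 55%, limit read from the data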;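 also: signal also drops with host cell toxicity which is not excluded here; 0% = plate median of DMSO wells and 100% = zero luminescence signal; higher percent means less beta-gal luminescence so fewer parasites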
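compound dosing = single 50 nL compound addition per well in DMSO | material = NIH/3T3 host cells with β-galactosidase reporter T. cruzi | input = 5,000 host fibroblasts per well | timing = ≥90 h infection period, 3 h prior cell attachment | read-out basis = percent inhibition of parasite-derived β-gal signal | detection = GalScreen β-gal luminescence, detergent lysis, 60 min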
UPR XBP1 act: activators of adaptive XBP1 UPR arm, primary screen, cell-based, CHO-XBP1 luciferase reporter, luminescence, uHTS | hit rate 0.33% among 330,000 | activation, % at 20 µM | IRE1-XBP1 UPR activation; percent of tunicamycin response, DMSO as zero;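 active = versus positive control, 20 µM dose yields 30% or more activation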;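 also: 100% = tunicamycin at 10 µg/mL and 0% = DMSO only wells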
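assay system = CHO-XBP1 luciferase reporter cells | amount = 1000 cells/well | buffer or medium = F12 plus 10% FBS | compound dosing = single point, 20 µM final compound, 1% DMSO | incubation = 16-18 h cell attachment at 37 °C, then 6 h compound exposure | detection = Steady-Glo luminescence read | controls = tunicamycin 10 µg/mL and vehicle-only wells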
L major viab: Leishmania major promastigote growth inhibition, primary screen. hit rate 9% among 200,000. AID 1063, 2008. Leishmania major promastigotes, resazurin fluorescence viability. inhibition, % at 10 µM; in the data active = inhibition above about 50%;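 also: promastigotes grown with compound for 44 hours at 28 °C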
Dynein cargo inh: inhibitors of GR-EGFP nuclear translocation, primary screen, dynein cargo transport inhibitor project, imaging, high-content, 3617.4 mouse cells; test concentration mostly 20 µM; stimulated with dexamethasone, 1 µM; hits give low values; z-score, hits read low; hit rate 0.47% among 220,000; AID 1381, 2008;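 active = plate z-score of nuclear minus cytoplasmic receptor signal below a set negative limit, without overly bright fluorescence or cell loss, cut at about -3.5 in these data, passing the limit was not always enough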;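 also: z-score of nuclear minus cytoplasmic ring GR-EGFP intensity difference per well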
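Also added: dexamethasone, 1.0 µM final. Medium: tet-free, stripped-serum medium. Detection: fixed, Hoechst-stained cells imaged at 10x for EGFP. Read-out: nuclear-to-cytoplasmic GR-EGFP distribution per well. Times: induction 48 h, compound 1 h, agonist 30 min.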
CHOP inh: inhibitors of CHOP promoter induction, primary screen, cell-based, unfolded protein response, luciferase reporter. hit rate 3.8% among 220,000. CHO-K1 CHOP-promoter luciferase, tunicamycin-induced, 15-18 h. inhibition, % at 10 µM. AID 2732, 2010;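 active = compounds that reduced the stress-induced luciferase reporter signal by more than about 70% of percent inhibition, limit read from the data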;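 also: 0% = tunicamycin plus vehicle and 100% = wells without tunicamycin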
CHOP UPR activ: activators of apoptotic CHOP UPR arm, primary screen, cell-based, CHO-CHOP luciferase reporter, luminescence, uHTS; activation, % at 10 µM; hit rate 0.34% among 330,000; UPR activation; percent of tunicamycin response over DMSO baseline;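 active = at 10 µM dose, activation of 40% or more, normalized to positive control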;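 also: 100% = tunicamycin at 10 µg/mL and 0% = DMSO alone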
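assay system = CHO CHOP reporter cells | amount = 500 CHO-CHOP cells per well | buffer or medium = F12 with 10% FBS | incubation = 16-18 h cell attachment, then 6 h compound exposure, 37 °C | detection = luminescence read with Steady-Glo | read-out = percent activation relative to tunicamycin control | controls = tunicamycin high control, DMSO low control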
* = called active by the depositor; . = no result shown.

SMILES	T cruzi inh	UPR XBP1 act	L major viab	Dynein cargo inh	CHOP inh	CHOP UPR activ
COc1cccc(NC(=S)N(CCCN2CCOCC2)C(C)c2cc3ccccc3o2)c1 (stereo not drawn)	17.7	-1.3	97.0*	-0.823	19.0	-0.1
Cc1nnn(C23CC4CC(CC(CC(=O)Nc5cccc(F)c5)(C4)C2)C3)n1	-19.3	-1.8	15.0	1.63	-4.6	-0.7
Cc1ccc(S(=O)(=O)N(CC(=O)NCc2ccco2)Cc2ccccc2F)cc1	32.5	.	92.7*	-1.11	13.7	.
COc1ccc(C(C(=O)NC(C)(C)C)N(Cc2cccs2)C(=O)CCC(=O)Nc2cc(C)on2)cc1 (stereo not drawn)	4.5	-1.9	97.0*	-0.672	-16.2	-1.8
CCOC(=O)c1ccc(NC(=O)C(=O)NCc2ccc(/C=C(/C#N)C(=O)NCCOC)o2)cc1	0.6	0.1	-8.2	-0.117	71.8*	1.5
CCOc1ccc(N2CC(C(=O)Nc3nnc(CC)s3)CC2=O)cc1 (stereo not drawn)	0.2	3.1	.	.	.	1.1
COc1cc2sc(-c3ccccc3OC)c(-c3ccc(OCCN4CCCCC4)cc3)c2cc1OC	.	23.8	.	.	.	6.9
COc1ccc(C2CC(c3ccccc3)=NN2C(=O)COC(=O)C2(C)CC2(Cl)Cl)cc1 (stereo not drawn)	38.1	1.1	60.4*	-0.779	13.2	1.8
CC(C)(C)c1nc(N2CCN(C(=O)c3ccco3)CC2)c2nnn(Cc3ccccc3)c2n1	26.3	-0.8	34.8	0.378	76.5*	0.4
COc1ccc(/C=N/OCC(=O)N2CC3(C)CC2CC(C)(C)C3)cc1OC (stereo not drawn)	-2.7	-1.2	64.7*	-0.389	33.8	-1.3
Cc1ccc(NCc2ccccc2)cc1	58.5*	1.9	36.0	-0.166	6.2	2.1
Cc1cc(=O)oc2cc(NC(=O)C(C)N3C(=O)C4CCCCC4C3=O)ccc12 (stereo not drawn)	.	-2.1	.	.	.	-1.3
COC(=O)C1=CN(Cc2ccc(OC)cc2)C=C(C(=O)OC)C1c1ccsc1	21.2	-1.5	100.2*	-0.477	12.6	0.9
Cc1cc(C(=O)N2CCCC(N3CCN(c4cccc(Cl)c4)CC3)C2)n(C)n1 (stereo not drawn)	5.0	-0.3	.	.	.	-1.4
CN(c1ccccc1)S(=O)(=O)c1ccc(NC(=S)Nc2ccccc2)cc1	-4.9	2.0	92.7*	-0.417	46.6	2.1
O=C(COC(=O)COc1ccc(Cl)cc1)NC1CC1	.	-1.4	.	.	.	0.9
COc1cc(CN2CCC(CCC(=O)NC3CC3)CC2)cc(Cl)c1OC	49.5	-1.8	.	.	.	0.6
CCCOc1ccc(/C=C/C(=O)OCC(=O)N(C)c2c(N)n(Cc3ccccc3)c(=O)[nH]c2=O)cc1OCC	20.0	-0.9	.	.	.	-0.1
CC1Cc2ccccc2N1C(=O)CNc1ccccc1N1CCCCC1 (stereo not drawn)	25.5	-2.3	26.9	-0.0683	73.8*	0.7
O=C(CSc1nc2ccccc2[nH]1)c1ccc2c(c1)OCO2	5.8	5.1	3.8	-0.627	62.4	1.6
CCCN1CCc2c(sc(NC(=O)c3ccc(S(=O)(=O)N(C)c4ccccc4)cc3)c2C(=O)NC)C1	35.2	-0.4	.	.	.	2.7
COc1ccc(N2CCN(c3ncnc4scc(-c5ccc(C)cc5)c34)CC2)cc1	57.8*	-3.7	.	.	.	1.4
OC12CCCCC1C(c1ccc3c(c1)OCO3)N(Cc1ccc(F)cc1)CC2 (stereo not drawn)	18.8	-0.4	41.8	-0.256	90.2*	-2.6
Nc1cc(-c2ccc(Br)cc2)nn1S(=O)(=O)c1cccc2nsnc12	28.9	-1.8	13.9	-1.13	86.1*	1.1
COc1ccc(/C=C2/C(=O)N(Cc3ccccc3)N=C2C)cc1	-8.1	0.6	0.1	-0.294	19.8	3.5
SMILES	T cruzi inh	UPR XBP1 act	L major viab	Dynein cargo inh	CHOP inh	CHOP UPR activ
O=[N+]([O-])c1ccccc1/C=N/n1c(-c2cccnc2)n[nH]c1=S	-5.4	-2.4	8.0	-0.0789	-0.5	-0.7
O=[N+]([O-])c1ccc(N2CCN(c3ccccn3)CC2)c(Cl)c1	15.4	-0.5	.	.	.	7.3
COc1ccc(CCN(C)C(=O)c2cnc(C)cn2)cc1OC	-14.6	-1.4	.	.	.	0.3
CC1CCN(CCCNC(=O)C2CCN(S(=O)(=O)N3CCC4(CC3)OCCO4)CC2)CC1	-8.1	-3.3	.	.	.	-0.5
Cc1ccccc1CN(c1ccc(C(=O)N2CCc3ccccc3C2)cc1)S(C)(=O)=O	22.9	0.3	70.0*	0.175	32.8	2.5
O=c1c2ccccc2c(C=Nc2cccc(S(=O)(=O)NCc3ccco3)c2)c(O)n1-c1ccc(Cl)cn1	30.7	-3.0	51.0*	-0.303	14.4	-0.9
C/C(=N/Nc1ccnc2cc(Cl)ccc12)c1ccc(O)cc1	32.2	0.5	.	.	.	4.5
O=C(N1CCCCC1)N1CCN(C(c2ccccc2)c2ccccc2)CC1	13.5	-0.1	9.7	-0.35	82.7*	-0.2
COc1ccc(C2=NOC(Cn3nc(-c4ccccc4C)cc3C(=O)O)C2)cc1 (stereo not drawn)	.	-2.3	.	.	.	1.8
CCCCCCn1nc(C(=O)Nc2nc3c(s2)CCCC3)c2ccccc2c1=O	48.8	0.4	50.4*	0.52	7.1	2.4
COCCn1c(=NC(=O)CN2C(=O)CCC2=O)sc2cc(S(N)(=O)=O)ccc21	1.2	0.5	-5.0	-0.434	9.3	1.1
CC(C)COc1ccc(C(=O)OCCN2CCCCC2)cc1	10.3	-1.5	.	.	.	-0.2
CC(C)(C)C(=O)Nc1cccc(S(=O)(=O)NC2=NCCC2)c1	12.7	0.2	.	.	.	-1.0
CCN=C1SC(C(=O)Nc2ccc(Cl)c(Cl)c2)CC(=O)N1CC (stereo not drawn)	-1.3	-1.3	-6.9	-0.918	73.6*	-1.4
COc1ccc(OCCOc2ccc(/C=C3\C(=N)N4N=C(C)SC4=NC3=O)cc2)cc1	.	3.1	.	.	.	9.8
COc1cccc(Nc2nc(C)cc(C)c2C(N)=O)c1	-3.9	-3.2	.	.	.	1.2
OCCCCNCc1ccc(OCc2ccc(Cl)cc2Cl)cc1	60.0*	5.9	100.5*	1.2	14.3	1.2
c1ccc2c(c1)OCCOCCOCCOCCOc1ccccc1OCCOCCOCCO2	34.6	-1.6	99.2*	0.0175	17.0	0.3
Cc1noc(C)c1CSCC(=O)N(C)CC(=O)Nc1ccc(F)c(F)c1F	-7.2	1.2	.	.	.	-1.1
CCc1noc(C)c1C(=O)OC(C)C(=O)Nc1cc([N+](=O)[O-])ccc1OC (stereo not drawn)	4.9	0.0	.	.	.	-2.2
CC/C(=N/Nc1ccc(Cl)cc1)c1cnnc(SC)n1	7.1	-1.8	54.3*	-1.42	-12.6	0.7
Cc1cccc2cc(CN(CC3CCCO3)C(=S)Nc3ccccc3)c(=O)[nH]c12 (stereo not drawn)	-6.3	-3.3	71.1*	0.382	14.1	-0.6
CCN(c1ccccc1)S(=O)(=O)c1ccc(Cl)c(C(=O)OCC(=O)c2[nH]c(C)c(C(C)=O)c2C)c1	-1.2	-1.4	53.1*	0.481	21.9	2.6
CCOC(=O)Nc1ccc(C(=O)Oc2ccccc2)c(O)c1	-8.8	2.2	-6.8	2.53	36.9	4.9

High-throughput results (PubChem)
